From ChEMBL document CHEMBL1629449, “Structure-based design, synthesis, and pharmacological evaluation of 3-(aminoalkyl)-5-fluoroindoles as myeloperoxidase inhibitors” (J Med Chem, 2010)

Columns and labels:
Myeloperoxidase [1] = molecular target: T1, Myeloperoxidase (Homo sapiens, UniProt P05164); assay: Inhibition of recombinant MPO mediated taurine chlorination by microplate reader method; type: single protein
T1 sequence (P05164 whole entry): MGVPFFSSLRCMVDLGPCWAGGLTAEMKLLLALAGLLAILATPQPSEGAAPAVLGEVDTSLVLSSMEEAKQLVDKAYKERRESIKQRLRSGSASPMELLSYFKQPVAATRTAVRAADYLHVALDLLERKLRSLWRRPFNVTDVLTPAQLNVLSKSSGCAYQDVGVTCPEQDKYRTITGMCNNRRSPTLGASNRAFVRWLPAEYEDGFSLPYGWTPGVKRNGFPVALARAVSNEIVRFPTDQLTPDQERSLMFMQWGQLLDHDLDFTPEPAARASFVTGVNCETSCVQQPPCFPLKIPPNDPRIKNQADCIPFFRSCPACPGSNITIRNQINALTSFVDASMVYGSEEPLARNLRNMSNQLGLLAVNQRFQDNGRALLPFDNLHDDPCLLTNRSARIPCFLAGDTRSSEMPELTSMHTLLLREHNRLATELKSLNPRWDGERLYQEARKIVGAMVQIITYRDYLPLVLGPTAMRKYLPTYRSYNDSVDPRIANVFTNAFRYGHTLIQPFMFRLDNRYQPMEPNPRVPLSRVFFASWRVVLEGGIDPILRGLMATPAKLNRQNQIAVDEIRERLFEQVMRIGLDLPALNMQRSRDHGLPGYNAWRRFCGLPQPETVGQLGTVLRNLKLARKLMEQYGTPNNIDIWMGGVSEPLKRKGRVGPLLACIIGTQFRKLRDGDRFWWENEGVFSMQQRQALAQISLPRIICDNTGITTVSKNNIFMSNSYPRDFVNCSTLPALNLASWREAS
How it was run: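 Recombinant MPO (40 nM) was incubated with taurine (15 mM) in pH 7.4 phosphate buffer (10 mM/300 mM NaCl) with compound up to 20 μM at 37 °C. The reaction was started with H2O2 (100 μM) and stopped with catalase after 5 min. Taurine chloramine was read with thionitrobenzoic acid at 412 nm. The no-H2O2 control was set as 100% inhibition. IC50 is the mean ± SD of 3 independent experiments.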

Myeloperoxidase [2] = molecular target: T1, Myeloperoxidase; assay: Inhibition of recombinant MPO mediated LDL oxidation using MPO/Cl-/H2O2 system
How it was run: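 LDL was isolated from human plasma by ultracentrifugation. It was oxidised at 37 °C in PBS pH 7.2 with MPO (1 μg/mL), LDL (1000 μg/mL), HCl (4 mM), H2O2 (100 μM) and test drug, final concentrations. The reaction was stopped after 5 min on ice. Oxidised LDL was detected by ELISA with Mab AG9 (A405). Most IC50s came from three concentrations (1000, 100, 50 nM).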

[3] = molecular target: T2, Myeloperoxidase (Homo sapiens) (UniProt P05164); assay: Inhibition of recombinant MPO assessed as rate of electron donation to MPO redox intermediate compound I by sequential mixing stopped flow spectroscopy
T2 sequence (whole entry): T1 sequence (P05164 whole entry)
How it was run: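 Stopped-flow kinetics at pH 7.4, 25 °C, in 200 mM phosphate buffer with 2% (v/v) organic solvent. Purified MPO (purity index at least 0.86) at 8 μM was premixed with 80 μM H2O2. Each kobs is the mean of at least three determinations. k3 was taken as the slope of kobs versus substrate concentration.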

[4] = molecular target: T2, Myeloperoxidase (Homo sapiens); assay: Inhibition of recombinant MPO assessed as rate of electron donation to MPO redox intermediate compound II by sequential mixing stopped flow spectroscopy
How it was run: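 Stopped-flow at pH 7.4, 25 °C, in 200 mM phosphate buffer. Each kobs is the mean of at least three determinations. The second-order rate constant was taken as the slope of kobs versus substrate concentration.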

Row | SMILES | IC50 (Myeloperoxidase [1]) [nM] | IC50 (Myeloperoxidase [2]) [nM] | Activity [3] [×10⁷ /M/s] | Activity [4] [M⁻¹ s⁻¹]
1 | CNCCCc1c[nH]c2ccc(F)cc12 | 200 | 26 | – | –
2 | NCCCc1c[nH]c2ccc(F)cc12 | – | 650 | – | –
3 | CCN(CC)Cc1c[nH]c2ccc(F)cc12 | 200 | > 1000 | – | –
4 | CN(C)CCCc1c[nH]c2ccc(F)cc12 | – | 49 | – | –
5 | CNCCc1c[nH]c2ccc(F)cc12 | 200 | 650 | – | –
6 | CN1CCN(Cc2c[nH]c3ccc(F)cc23)CC1 | 1000 | > 1000 | – | –
7 | CCCCNCCCc1c[nH]c2ccc(F)cc12 | 1500 | 17 | – | –
8 | CN1CCN(CCCc2c[nH]c3ccc(F)cc23)CC1 | 350 | 310 | – | –
9 | NCCCCc1c[nH]c2ccc(F)cc12 | – | 12 | 1.1 | 360
10 | NCCCCCc1c[nH]c2ccc(F)cc12 | – | 5 | 1 | 506
11 | NCCCCCCc1c[nH]c2ccc(F)cc12 | – | 580 | – | –
12 | CN(C)CCc1c[nH]c2ccc(F)cc12 | – | 580 | – | –
13 | NCc1c[nH]c2ccc(F)cc12 | 900 | > 1000 | – | –
14 | CCN(CC)CCCc1c[nH]c2ccc(F)cc12 | 350 | 390 | – | –
15 | NCCc1c[nH]c2ccc(F)cc12 | – | 940 | – | –
16 | CCN(CC)CCc1c[nH]c2ccc(F)cc12 | – | 510 | – | –
17 | CCCNCCCc1c[nH]c2ccc(F)cc12 | 170 | 340 | – | –
18 | CCNCCc1c[nH]c2ccc(F)cc12 | 300 | 850 | – | –
19 | Fc1ccc2[nH]cc(CCN3CCCC3)c2c1 | – | 1030 | – | –
20 | CCCNCCc1c[nH]c2ccc(F)cc12 | 800 | 460 | – | –
21 | Fc1ccc2[nH]cc(CCCN3CCCC3)c2c1 | 320 | 210 | – | –
22 | CN1CCN(CCc2c[nH]c3ccc(F)cc23)CC1 | 200 | 650 | – | –
23 | CCNCCCc1c[nH]c2ccc(F)cc12 | 300 | 190 | – | –
24 | CCCCNCCc1c[nH]c2ccc(F)cc12 | 1030 | 250 | – | –
